# Results reported in ChEMBL document CHEMBL4480426, “Novel multi-target directed ligands based on annelated xanthine scaffold with aromatic substituents acting on adenosine receptor and monoamine oxidase B. Synthesis, in vitro and in silico studies” (Bioorg Med Chem, 2019).
# How the values were obtained:
# [1] = molecular target: T1, Amine oxidase [flavin-containing] A (Homo sapiens, UniProt P21397); experiment: Inhibition of recombinant human MAOA expressed in baculovirus infected BTI insect cells at 1 to 100 uM using p-tyramine as substrate preincubated for 30 mins followed by substrate addition and measured over 45 mins by horseradish peroxidase-Amplex Red-coupled fluorometric assay relative to control; conditions: 0.75 h
# T1 sequence (P21397 whole entry): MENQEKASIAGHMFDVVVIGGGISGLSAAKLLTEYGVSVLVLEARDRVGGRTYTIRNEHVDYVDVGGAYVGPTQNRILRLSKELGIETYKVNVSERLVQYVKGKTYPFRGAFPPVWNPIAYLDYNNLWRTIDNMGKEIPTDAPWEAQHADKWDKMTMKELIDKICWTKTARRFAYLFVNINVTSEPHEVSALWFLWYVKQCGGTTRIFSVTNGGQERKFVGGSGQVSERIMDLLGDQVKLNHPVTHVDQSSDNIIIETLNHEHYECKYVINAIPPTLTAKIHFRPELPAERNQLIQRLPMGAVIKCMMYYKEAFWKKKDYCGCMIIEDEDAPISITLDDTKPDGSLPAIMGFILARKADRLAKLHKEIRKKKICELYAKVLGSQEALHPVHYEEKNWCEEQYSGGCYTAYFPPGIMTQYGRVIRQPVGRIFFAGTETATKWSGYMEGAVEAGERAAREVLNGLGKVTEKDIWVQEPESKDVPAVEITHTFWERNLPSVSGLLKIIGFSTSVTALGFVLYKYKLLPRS
# Procedure, shortened: (§1)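 Human recombinant MAO-A or MAO-B enzyme. Activity detected fluorometrically with the Amplex Red monoamine oxidase assay.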
# [2] = molecular target: T1, Amine oxidase [flavin-containing] A; experiment: Inhibition of recombinant human MAOA expressed in baculovirus infected BTI insect cells using p-tyramine as substrate preincubated for 30 mins followed by substrate addition and measured over 45 mins by horseradish peroxidase-Amplex Red-coupled fluorometric assay; procedure, shortened: as §1
# [3] = molecular target: T2, Adenosine receptor A3 (Homo sapiens, UniProt P0DMS8); experiment: Displacement of [3H]PSB11 from recombinant human adenosine A3 receptor expressed in CHO cells; type: cell-based
# T2 sequence (P0DMS8 whole entry): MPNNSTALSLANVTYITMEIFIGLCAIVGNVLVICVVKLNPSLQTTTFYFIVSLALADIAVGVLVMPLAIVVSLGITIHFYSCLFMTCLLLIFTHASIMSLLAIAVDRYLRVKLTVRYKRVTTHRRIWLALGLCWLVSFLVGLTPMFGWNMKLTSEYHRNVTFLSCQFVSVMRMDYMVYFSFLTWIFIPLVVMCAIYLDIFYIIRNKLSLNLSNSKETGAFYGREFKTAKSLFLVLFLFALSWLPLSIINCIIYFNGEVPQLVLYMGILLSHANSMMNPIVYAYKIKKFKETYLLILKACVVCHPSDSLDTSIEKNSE
# [4] = molecular target: T3, Adenosine receptor A2b (Homo sapiens, UniProt P29275); experiment: Displacement of [3H]PSB603 from recombinant human adenosine A2b receptor expressed in HEK293 cells; type: cell-based
# T3 sequence (P29275 whole entry): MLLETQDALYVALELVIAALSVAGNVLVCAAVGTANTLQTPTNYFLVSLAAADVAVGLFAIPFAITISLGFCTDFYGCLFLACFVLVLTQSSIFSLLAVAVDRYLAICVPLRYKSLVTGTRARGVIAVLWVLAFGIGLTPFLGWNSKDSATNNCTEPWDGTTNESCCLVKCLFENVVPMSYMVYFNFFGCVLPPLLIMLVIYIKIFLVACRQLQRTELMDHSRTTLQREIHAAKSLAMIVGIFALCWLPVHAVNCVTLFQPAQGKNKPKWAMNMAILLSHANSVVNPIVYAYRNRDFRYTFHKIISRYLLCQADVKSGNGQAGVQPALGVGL
# [5] = molecular target: T4, Adenosine receptor A1 (Rattus norvegicus, UniProt P25099); experiment: Displacement of [3H]CCPA from adenosine A1 receptor in rat brain cortical membranes; type: cell membranes
# T4 sequence (P25099 whole entry): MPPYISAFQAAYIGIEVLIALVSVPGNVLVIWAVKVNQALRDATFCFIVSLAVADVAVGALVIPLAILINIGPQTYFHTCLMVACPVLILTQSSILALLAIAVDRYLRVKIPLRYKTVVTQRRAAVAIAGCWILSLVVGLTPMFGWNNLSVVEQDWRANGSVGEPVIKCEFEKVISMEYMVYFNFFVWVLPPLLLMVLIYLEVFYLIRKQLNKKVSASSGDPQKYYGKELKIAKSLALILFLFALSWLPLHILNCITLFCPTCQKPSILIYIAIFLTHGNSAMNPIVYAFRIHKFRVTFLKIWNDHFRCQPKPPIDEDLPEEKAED
# [6] = molecular target: T5, Amine oxidase [flavin-containing] B (Homo sapiens, UniProt P27338); experiment: Inhibition of recombinant human MAOB expressed in baculovirus infected BTI insect cells using p-tyramine as substrate preincubated for 30 mins followed by substrate addition and measured over 45 mins by horseradish peroxidase-Amplex Red-coupled fluorometric assay; procedure, shortened: as §1
# T5 sequence (P27338 whole entry): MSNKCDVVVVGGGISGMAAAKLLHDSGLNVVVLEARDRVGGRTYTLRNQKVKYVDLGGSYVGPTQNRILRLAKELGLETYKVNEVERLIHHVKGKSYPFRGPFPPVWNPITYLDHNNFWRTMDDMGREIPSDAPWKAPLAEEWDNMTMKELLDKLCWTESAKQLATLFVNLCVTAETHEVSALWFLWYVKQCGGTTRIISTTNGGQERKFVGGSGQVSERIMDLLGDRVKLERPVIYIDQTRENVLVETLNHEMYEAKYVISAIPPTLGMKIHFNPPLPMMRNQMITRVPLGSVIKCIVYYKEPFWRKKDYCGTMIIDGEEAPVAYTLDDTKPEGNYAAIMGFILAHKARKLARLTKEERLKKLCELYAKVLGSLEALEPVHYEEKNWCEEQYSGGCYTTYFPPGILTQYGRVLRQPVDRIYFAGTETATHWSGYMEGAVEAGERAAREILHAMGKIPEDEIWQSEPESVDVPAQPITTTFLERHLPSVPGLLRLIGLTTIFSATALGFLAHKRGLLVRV
# [7] = molecular target: Adenosine receptor A2a (Homo sapiens, UniProt P29274); experiment: Displacement of [3H]MSX2 from recombinant human adenosine A2a receptor expressed in HEK293 cells; type: cell-based
# [8] = molecular target: T6, Adenosine receptor A3 (Homo sapiens) (UniProt P0DMS8); experiment: Displacement of [3H]PSB11 from recombinant human adenosine A3 receptor expressed in CHO cells at 1 uM relative to control; type: cell-based
# T6 sequence (whole entry): T2 sequence (P0DMS8 whole entry)
# Procedure, shortened: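 Purchased membranes of CHO cells expressing human A1 ([3H]CCPA) or human A3 ([3H]PSB-11). A single high compound concentration is screened first; for potent compounds, full inhibition curves spanning 3 orders of magnitude. At least three independent experiments.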
# [9] = molecular target: T7, Adenosine receptor A1 (Homo sapiens, UniProt P30542); experiment: Displacement of [3H]CCPA from recombinant human adenosine A1 receptor expressed in CHO cells; type: cell-based
# T7 sequence (P30542 whole entry): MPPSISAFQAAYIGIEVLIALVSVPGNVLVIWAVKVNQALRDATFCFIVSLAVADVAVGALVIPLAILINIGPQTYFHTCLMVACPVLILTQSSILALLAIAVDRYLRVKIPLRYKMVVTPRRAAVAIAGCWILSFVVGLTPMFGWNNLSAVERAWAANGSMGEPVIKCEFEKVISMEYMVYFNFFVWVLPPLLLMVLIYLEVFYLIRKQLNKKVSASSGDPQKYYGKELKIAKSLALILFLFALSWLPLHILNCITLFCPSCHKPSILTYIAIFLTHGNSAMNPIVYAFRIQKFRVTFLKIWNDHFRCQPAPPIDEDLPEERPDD
# [10] = molecular target: T8, Adenosine receptor A2b (Homo sapiens) (UniProt P29275); experiment: Displacement of [3H]PSB603 from recombinant human adenosine A2b receptor expressed in HEK293 cells at 1 uM relative to control; type: cell-based
# T8 sequence (whole entry): T3 sequence (P29275 whole entry)
# Procedure, shortened: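 Purchased membranes of HEK cells expressing human A2A ([3H]MSX-2) or human A2B ([3H]PSB-603). A single high compound concentration is screened first; for potent compounds, full inhibition curves spanning 3 orders of magnitude. At least three independent experiments.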
# Sequence of Adenosine receptor A2a (P29274 whole entry): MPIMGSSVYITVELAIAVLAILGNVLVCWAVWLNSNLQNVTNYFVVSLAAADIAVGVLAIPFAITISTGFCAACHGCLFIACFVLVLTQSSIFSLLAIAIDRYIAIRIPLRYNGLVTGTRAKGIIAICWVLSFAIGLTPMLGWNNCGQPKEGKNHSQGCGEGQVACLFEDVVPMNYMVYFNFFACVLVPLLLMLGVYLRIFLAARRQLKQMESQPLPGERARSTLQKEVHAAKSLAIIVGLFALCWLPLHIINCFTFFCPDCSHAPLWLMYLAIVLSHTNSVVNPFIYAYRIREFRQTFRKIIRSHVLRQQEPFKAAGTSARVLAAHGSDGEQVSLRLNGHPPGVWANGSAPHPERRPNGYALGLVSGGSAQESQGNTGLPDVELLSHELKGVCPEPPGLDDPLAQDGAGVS
SMILES,inhibition (INH) [1],IC50 [2],Ki [3],Ki [4],Ki [5],IC50 [6],Ki [7],inhibition [8],Ki [9],inhibition [10]
Cn1c(=O)c2c(nc3n2CCCN3Cc2ccc(Br)cc2F)n(C)c1=O,-2%,> 1000 nM,> 1000 nM,> 1000 nM,4130 nM,426 nM,> 1000 nM,–,–,–
Cn1c(=O)c2c(nc3n2CCCN3Cc2cc(C(F)(F)F)ccc2Cl)n(C)c1=O,–,–,> 1000 nM,> 1000 nM,931 nM,1070 nM,> 1000 nM,–,–,–
Cn1c(=O)c2c(nc3n2CCCN3Cc2ccc(F)cc2Cl)n(C)c1=O,–,–,> 1000 nM,> 1000 nM,> 1000 nM,411 nM,> 1000 nM,–,–,–
Cn1c(=O)c2c(nc3n2CCCN3Cc2cc(Br)ccc2F)n(C)c1=O,–,–,> 1000 nM,> 1000 nM,486 nM,1180 nM,> 1000 nM,–,–,–
Cn1c(=O)c2c(nc3n2CCCN3Cc2ccc(F)c(Br)c2)n(C)c1=O,1%,> 1000 nM,> 1000 nM,> 1000 nM,4360 nM,346 nM,8270 nM,–,–,–
Cn1c(=O)c2c(nc3n2CCCN3Cc2ccccc2F)n(C)c1=O,-1%,> 1000 nM,> 1000 nM,> 1000 nM,1780 nM,583 nM,1210 nM,–,–,–
Cn1c(=O)c2c(nc3n2CCCN3Cc2ccc(Cl)c(F)c2)n(C)c1=O,9%,> 100000 nM,> 1000 nM,> 1000 nM,> 1000 nM,264 nM,> 1000 nM,–,–,–
Cn1c(=O)c2c(nc3n2CCCN3Cc2cccc(Br)c2)n(C)c1=O,-1%,> 1000 nM,> 1000 nM,> 1000 nM,965 nM,396 nM,1700 nM,–,–,–
Cn1c(=O)c2c(nc3n2CCCCN3Cc2cccc(Br)c2)n(C)c1=O,6%,> 1000 nM,> 1000 nM,> 1000 nM,–,371 nM,> 1000 nM,26%,651 nM,41%
Cn1c(=O)c2c(nc3n2CCCN3Cc2ccc(C(C)(C)C)cc2)n(C)c1=O,–,–,–,–,–,1350 nM,–,–,–,–
Cn1c(=O)c2c(nc3n2CCCN3Cc2ccc(Cl)cc2F)n(C)c1=O,2%,> 1000 nM,> 1000 nM,> 1000 nM,4900 nM,377 nM,8910 nM,–,–,–
COc1ccc(CN2CCCn3c2nc2c3c(=O)n(C)c(=O)n2C)cc1Cl,38%,> 100000 nM,> 1000 nM,> 1000 nM,> 1000 nM,407 nM,8000 nM,–,–,–
Cn1c(=O)c2c(nc3n2CCCN3Cc2ccc(Cl)c(C(F)(F)F)c2)n(C)c1=O,2%,> 1000 nM,> 1000 nM,> 1000 nM,> 1000 nM,310 nM,> 1000 nM,–,–,–
Cn1c(=O)c2c(nc3n2CCCN3Cc2cc(Cl)ccc2Cl)n(C)c1=O,–,–,> 1000 nM,> 1000 nM,3020 nM,758 nM,> 1000 nM,–,–,–
COc1ccc(Cl)c(CN2CCCn3c2nc2c3c(=O)n(C)c(=O)n2C)c1F,16%,> 100000 nM,–,–,927 nM,840 nM,627 nM,–,–,–
Cc1cccc(CN2CCCn3c2nc2c3c(=O)n(C)c(=O)n2C)c1,17%,> 100000 nM,> 1000 nM,> 1000 nM,1910 nM,313 nM,> 1000 nM,–,–,–
